Screens: PubChem BioAssay, several laboratories
Shown are actives, neighbours in structure and some others; about 1.8% of the full set was active somewhere.
PAD4 FP inh: blocks human protein arginine deiminase 4; Q9UM07; recombinant PAD4, RCA probe fluorescence polarization; inhibition, % at 6.36 µM; hit rate 0.41% among 330,000;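 active means percent inhibition above a cutoff equal to the mean of all tested compounds plus 3 SD, cut at about 15% in these data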
GSTO1 inh: GSTO1 inhibition, counter-screen for RBBP9 inhibitors; P78417; recombinant GSTO1, activity-based probe fluorescence polarization; inhibition, % at 5.96 µM; hit rate 1.1% among 300,000; AID 1974;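 active means inhibition above the campaign mean inhibition plus 3 SD, cut at about 35% in these data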
Target sequence (P78417 whole entry, looked up): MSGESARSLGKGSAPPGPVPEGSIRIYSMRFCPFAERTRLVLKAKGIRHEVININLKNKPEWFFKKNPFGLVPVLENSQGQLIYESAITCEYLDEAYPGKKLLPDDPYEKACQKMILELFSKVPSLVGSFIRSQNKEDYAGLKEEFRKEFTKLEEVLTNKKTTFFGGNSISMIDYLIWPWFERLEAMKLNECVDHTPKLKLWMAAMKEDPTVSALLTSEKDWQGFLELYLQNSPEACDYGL
TDP2 absorb: TDP2 (human) inhibition, absorbance primary screen; recombinant TDP2, T5PNP hydrolysis, p-nitrophenol absorbance 415 nm; hit rate 0.34% among 370,000; O95551; inhibition, % at 12.8 µM;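 active means inhibition above the mean of all tested compounds plus 3 SD, set per campaign, cut at about 25% in these data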
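Assay system: Recombinant human TDP2 | Quantity: 120 nM TDP2 per well | Incubation: 2 h at 37 °C | Signal: Epi absorbance | Evaluation: Percent inhibition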
Fh CTSL1 inh: counter-screen for PFM18AAP inhibitors: inhibitors of F. hepatica cathepsin L1 | recombinant F. hepatica cathepsin L1, Z-Leu-Arg-MCA fluorescence | inhibition, % at 5.96 µM | hit rate 0.49% among 300,000 | AID 1906;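 active means inhibition above the mean of all tested compounds plus 3 SD, set per screening campaign, cut at about 17% in these data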
Apaf-1 inh: blocks human Apaf-1 apoptosome activity | reconstituted apoptosome caspase-3 activity, DEVD-Rh110 fluorescence | inhibition, % at 20 µM | hit rate 0.71% among 330,000 | AID 489030; active means inhibition of at least 40% at 20 µM
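Material: biochemical Apaf-1 apoptosome reconstitution. Medium: Hepes buffer, pH 7.5. Also added: cytochrome c activation, bis-DEVD rhodamine 110 substrate. Timing: 30 min compound preincubation, 50 min activation, room temperature. Measured by: rhodamine 110 fluorescence at Ex 480/Em 540 nm.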
Apaf-1 inh conf: Apaf-1 inhibition, single-dose confirmed | shares compounds with Apaf-1 inh | reconstituted apoptosome, caspase-3 DEVD-Rh110 fluorescence | inhibition, % at 20 µM | hit rate 25% among 1,800 | AID 504614;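 active means mean inhibition of at least 40% at 20 µM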
Rh110 interf inh: counter-screen for Apaf-1 inhibitors: fluorescence interference; shares compounds with Apaf-1 inh; Rh110 fluorescence interference, quenched caspase reaction; activation (fluorescence interference), % at 20 µM; 1,800 tested, under 10 active;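 active means signal rise of 40% or more at 20 µM, treated as a fluorescence artifact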
Apaf1 inh interf: shows fluorescence interference in the Apaf-1 inhibitor assay format; AID 588538; fluorescence interference counterscreen, Apaf-1 assay format; IC50, µM; shares compounds with Apaf-1 inh; 460 tested, under 10 active; call rule not given here
Numbers stand for hits; n = inactive; x = no result shown.

SMILES | PAD4 FP inh | GSTO1 inh | TDP2 absorb | Fh CTSL1 inh | Apaf-1 inh | Apaf-1 inh conf | Rh110 interf inh | others
CC[C@]12c3[nH]c4ccc(OC)cc4c3CCN1C(=O)C(CC(=O)NC/C=C(\C)CCC=C(C)C)C[C@@H]2C(=O)N1CCN(C(=O)c2ccco2)CC1 (stereo not given in full) | n | x | n | x | 40 | n | n
O=C(COC(=O)c1cc(Cl)ccc1Cl)NCCN1C(=O)CSC1=O | n | n | n | n | 43 | n | n
COc1ccc(/C=C2\SC(=S)N(CC(=O)N(C)C3CCS(=O)(=O)C3)C2=O)cc1 (stereo not given) | n | n | n | n | n | x | x
Nc1[nH]c(C(=O)c2ccccc2)c(-c2ccc(F)cc2)c1C(=O)c1c[nH]c2ccccc12 | x | x | n | x | x | x | x
Cc1ccc(-n2nc(C)c3c2OC(N)=C(C#N)C3c2ccoc2)cc1 (stereo not given) | n | 36 | n | n | 81 | n | n
CN1CCCCC(NC(=O)COCc2ccccc2)C1=O (stereo not given) | x | x | n | x | x | x | x
C#CCOCCOCCOCCNc1nc(N2CCN(C(=O)C([C@@H](C)O)n3cc([C@@H](N)CCCCN)nn3)CC2)nc(N2CCN(C(=O)[C@H](CO)n3cc([C@@H](N)C(C)C)nn3)CC2)n1 (stereo not given in full) | n | x | n | x | 53 | n | n
Cc1sc2ccccc2[n+]1CC(=O)O | n | n | n | n | n | x | x
C[C@@H](CN1C2=NC[C@H](Cc3ccccc3)N2C[C@H]1Cc1ccc(O)cc1)NC(=O)CCC1CCCCC1 | n | n | n | n | 41 | n | n
C=CCn1c(SCC(=O)Nc2ccccc2OCC)nnc1-c1ccc(C(C)(C)C)cc1 | x | x | n | x | x | x | x
COCc1cc(N2CCN(C(=O)OC(C)(C)C)C[C@H]2C)ccc1N1CCN(Cc2ccccc2)[C@H](C)C1 | x | x | n | x | x | x | x
Cc1cc(C)c(S(=O)(=O)Nc2ccc3c4c(cccc24)CC3)c(C)c1 | n | n | n | n | 43 | n | n
CN(C)CCCN1c2ccccc2Sc2ccc(Cl)cc21 | n | n | n | n | 42 | n | n
COC(=O)CSc1nnc(-c2ccc(NS(=O)(=O)c3ccc(C(C)(C)C)cc3)cc2)o1 | x | x | n | x | x | x | x
COC[C@@H]1CCCN1c1ccc2c(c1)O[C@@H]1CCN(C1)S2(=O)=O | x | x | n | x | x | x | x
COC(=O)C1=C(C)N(Cc2ccccc2)C(=NCc2ccc(OC)cc2)N[C@H]1c1ccccc1 | n | x | n | x | 51 | n | n
CN(C)c1cccc(-c2ccnc(N3CCC(C(N)=O)CC3)n2)c1 | x | x | n | x | x | x | x
c1nc(NCC2CC2)c2cc(-c3ccc4c(c3)OCO4)ccc2n1 | x | x | n | x | x | x | x
COc1ccc(/C=N/Nc2cc(N(C)C)nc(N(C)C)n2)cc1 | n | 52 | n | n | 97 | 95 | n | Apaf1 inh interf=n
CCOCCCNCC(O)c1ccccc1 (stereo not given) | n | n | n | n | n | x | x
CCC(CO)Oc1cc(NCc2cccc(C(F)(F)F)c2)c2ncn(C(C)C)c2c1 (stereo not given) | n | x | n | x | 41 | n | n
CCOC(=O)[C@]12CCCCC/C=C\1N(CCc1ccc(Cl)cc1)C(=O)[C@H]2CC(=O)NCCc1ccccc1OC | x | x | n | x | x | x | x
COC(=O)c1cccc(N2CCCC2=O)c1 | n | n | n | n | n | x | x
Oc1c(Cl)cc(Cl)c2c1NCCC2 | x | x | n | x | 47 | n | n
COc1ccccc1C1/C(=C(\O)c2ccc3c(c2)OCCO3)C(=O)C(=O)N1CCCn1ccnc1 (stereo not given) | n | n | n | n | 45 | n | n
Cc1ccc(N(C)S(=O)(=O)c2cccc(C(=O)Nc3ccc(C)cn3)c2)cc1 | n | n | n | n | 45 | n | n
CCCCC1=CC2=C(c3ccco3)C(=O)C(C)(OC(=O)c3ccc(OC)cc3)C(=O)C2=CN1C1CC1 (stereo not given) | n | n | n | n | 40 | n | n
CN(C)CCCN(C(=O)c1ccc(S(=O)(=O)N2CCc3ccccc3C2)cc1)c1nc2c(F)cccc2s1 | n | n | n | n | n | x | x
CCOc1ccccc1NC(=O)c1cc(-c2ccccn2)nc2ccccc12 | n | x | n | x | 53 | n | n
